PP1 inh – blocks human PP1-alpha phosphatase, a PP5 counter-screen | inhibition, % at 6.7 µM | P62136 | 320,000 tested, 0.9% active | purified PP1alpha, OMFP fluorescence;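 active = inhibition above the mean inhibition of all tested compounds plus 3 SD, computed separately for each screening campaign, cut at about 15% in these data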
NR2E3 ag-1 – human photoreceptor-specific nuclear receptor agonism | CHO-S Gal4-NCOR/VP16-NR2E3 two-hybrid, luciferase | inhibition of corepressor binding, % at 3.98 µM | 360,000 tested, 0.35% active | AID 602229;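 active = inhibition above the mean of all tested compounds plus 3 SD, cut at about 70% in these data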;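 also: 0% = DMSO with NR2E3 transfected cells and 100% = cells lacking NR2E3 construct; higher means lower luciferase signal from less NR2E3 corepressor binding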
NR2E3 ag-2 – NR2E3 (human) agonism | GST-NR2E3/biotin-RetCOR TR-FRET, 1536-well | 320,000 tested, 0.12% active | inhibition of corepressor binding, % at 4.78 µM | Q9Y5X4;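 active = percent inhibition above the cutoff of mean plus 3 SD of all tested compounds, set per screening campaign, cut at about 20% in these data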;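 also: 0% = DMSO wells and 100% = biotin wells as full block of FRET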
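Material: NR2E3–RetCOR corepressor complex / Incubation: Compound–protein incubation for 5 h at 4 °C / Dosing: compound at 4.8 µM, single dose / Detection: time-resolved FRET / Benchmarks: high control biotin, low control 0.6% DMSO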
PP5 primary – inhibitors of human protein phosphatase 5 (PP5); P53041; purified PP5c, OMFP substrate fluorescence; inhibition, % at 6.7 µM; 320,000 tested, 0.18% active; AID 1987;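 active = inhibition above the campaign's mean inhibition across all tested compounds plus 3 SD, cut at about 9.5% in these data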;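 also: 0% = DMSO only and 100% = 100 µM cantharidin control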
Target sequence (P53041 whole entry, looked up): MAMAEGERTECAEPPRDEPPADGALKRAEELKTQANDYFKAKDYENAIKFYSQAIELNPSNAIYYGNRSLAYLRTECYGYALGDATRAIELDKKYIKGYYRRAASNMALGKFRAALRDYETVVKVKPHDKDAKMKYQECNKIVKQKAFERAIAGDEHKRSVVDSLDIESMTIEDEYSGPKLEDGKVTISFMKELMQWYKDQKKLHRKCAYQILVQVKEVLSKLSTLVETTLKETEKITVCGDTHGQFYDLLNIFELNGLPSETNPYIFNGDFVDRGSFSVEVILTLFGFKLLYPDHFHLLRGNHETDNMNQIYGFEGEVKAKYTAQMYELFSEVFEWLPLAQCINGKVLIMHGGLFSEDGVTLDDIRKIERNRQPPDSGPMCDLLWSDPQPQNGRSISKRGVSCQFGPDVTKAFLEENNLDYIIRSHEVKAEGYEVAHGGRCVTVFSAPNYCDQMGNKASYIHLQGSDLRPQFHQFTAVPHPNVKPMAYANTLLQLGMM
PP1 confirm – confirmation of human PP1 phosphatase inhibitors. AID 2358. inhibition, % at 6.7 µM. 1,900 tested, 52% active. shares compounds with PP1 inh. purified PP1alpha, OMFP substrate fluorescence;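 active = mean PP1 inhibition above a set limit taken from the earlier primary screen, cut at about 15% in these data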
PP5 inh counter – inhibits human PP5 phosphatase in PP1 counter-screen. shares compounds with PP1 inh. purified PP5c, OMFP fluorescence. inhibition, % at 6.7 µM. 1,900 tested, 4% active. AID 2360;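 active = mean PP5 inhibition over triplicate wells above about 9.5% taken from the earlier PP1 screen, limit read from the data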
* = called active by the depositor; . = no result shown. Only some compounds are listed: those with a hit (about 1.3% of all), similar ones and a draw of the others.

SMILES	PP1 inh	NR2E3 ag-1	NR2E3 ag-2	PP5 primary	PP1 confirm	PP5 inh counter
Cc1cccc(CCNCc2c(C(=O)O)c(C)n(-c3ccccc3)c2C)c1	4.4	-1.2	-0.6	1.1	.	.
COc1ccc2nc(NC(=O)c3cccc(-c4cc5ccccc5oc4=O)c3)sc2c1	23.4*	-108.6	-8.2	-0.7	25.8*	-2.8
Cc1cc(-c2ccc(NC(=O)[C@@H]3CCCC[C@@H]3C(=O)O)c(C)c2)ccc1NC(=O)[C@@H]1CCCC[C@@H]1C(=O)O	-1.9	-24.1	-2.1	0.3	.	.
Cc1c(CCOC(=O)C23CC4(C)CC(C)(CC(C)(C4)C2)C3)sc[n+]1CC(=O)c1ccccc1	21.4*	-5.6	-1.5	4.0	-0.7	4.9
O=C(O)c1cc(-c2ccccc2Cl)n(-c2ccc(F)cc2)n1	8.3	5.1	3.8	-0.6	.	.
O=C(Nc1nc(-c2ccc(-c3ccccc3)cc2)cs1)C1=COCCO1	20.8*	-6.4	-2.4	0.8	34.1*	-3.5
Nc1nc(-c2ccccn2)nc(N)c1Cc1ccccc1F	14.0	13.6	-3.2	4.3	.	.
Cc1ccc(S(=O)(=O)N2CCC(C(=O)OCC(=O)N3CCC(C)CC3)CC2)cc1C	-2.7	-15.9	-0.2	-0.9	.	.
CCc1ccc(Nc2n[n+](-c3ccccc3)c(-c3c(Cl)cccc3Cl)s2)cc1	30.6*	37.7	4.7	-3.5	2.6	2.5
CC(C)(C)c1ccc(NC(=O)COc2ccc(-n3ccnc3)cc2)cc1	18.4*	36.1	-0.7	2.3	3.8	-0.8
COc1ccc(CNC(=O)C(C)N2CCN(S(=O)(=O)c3ccccc3F)CC2)cc1 (centres undefined)	-2.9	11.6	4.5	1.4	.	.
COCCN(CC(=O)Nc1cccc(C)c1C)C(=O)c1oc2c(Cl)cccc2c1C	2.6	-21.2	-0.5	-0.1	.	.
O=C(COC(=O)CCN1C(=O)C2CC=CCC2C1=O)Nc1ccc([N+](=O)[O-])cc1 (centres undefined)	.	0.4	.	.	.	.
CCOC(=O)C1=C(O)C(=O)NC(c2ccccc2)=C(OC2CCCCC2)C1	23.6*	-29.4	-1.9	1.1	31.0*	-1.4
Cc1ccc(-c2cc(C(=O)NN3CCOCC3)c3cc(Br)ccc3n2)o1	-0.1	-8.4	4.5	0.1	.	.
COc1ncccc1C(=O)N1CCCC(N2CCN(c3cccc(Cl)c3)CC2)C1 (centres undefined)	49.4*	10.9	1.9	1.9	-7.4	-6.5
O=C1Nc2ccccc2C(O)(C(=O)NCc2ccco2)N1c1ccc(Cl)c(Cl)c1 (centres undefined)	-1.5	-22.6	1.5	-7.5	.	.
COc1ccc(Nc2nccc(-c3ccc(C#N)cc3)n2)cc1	20.1*	19.2	1.5	-5.8	5.9	-3.0
CC1CC(C)CN(CC(O)COCc2ccccc2F)C1 (centres undefined)	38.9*	1.3	-2.9	-1.6	-4.4	-4.9
CCCC1NC(=O)c2cc3ccccc3cc2-n2c1nc1ccc(F)cc1c2=O (centres undefined)	.	-16.4	.	.	.	.
COc1ccc(C2=NS(=O)(=O)N(C)C(C(=O)Nc3ccc(C(C)=O)cc3)=C2)cc1OC	-4.3	8.5	1.0	2.3	.	.
CCOC(=O)C1(Cc2ccccc2C)CCCN(C(=O)c2ccc(OC)o2)C1 (centres undefined)	25.7*	-5.6	-0.1	4.3	-1.6	-1.6
O=C(Cn1cc[n+](CC(=O)c2ccccc2)c1)c1ccccc1	4.5	8.8	-1.4	1.8	.	.
CC(C)OC(=O)CC(=O)c1sc2nc3c(cc2c1N)CN(C)CC3	23.3*	.	7.7	4.7	7.5	20.0*
CCOC(=O)C1(Cc2cccc(Cl)c2)CCCN(C(=O)CN2C(=O)CSC2=O)C1 (centres undefined)	18.9*	-55.5	-0.2	1.3	-2.9	-5.3
SMILES	PP1 inh	NR2E3 ag-1	NR2E3 ag-2	PP5 primary	PP1 confirm	PP5 inh counter
COc1ccc(NC(=O)c2c(C)cc(=O)oc2C)c(OC)c1	35.5*	-17.5	-0.2	-1.3	-6.9	-5.3
COc1ccc(CN2C(=O)c3cccnc3C2Nc2cc(Cl)ccc2OC)cc1 (centres undefined)	27.0*	-2.2	3.1	8.0	26.0*	-1.6
CCCCn1nnnc1C(c1cc2ccccc2o1)N1CCN(c2c(C)cccc2C)CC1 (centres undefined)	.	-18.4	.	.	.	.
O=C(O)CSCC(=O)N(Cc1ccccc1)c1nc(-c2ccccc2)c(-c2ccccc2)s1	26.3*	25.6	1.3	6.4	18.6*	-0.7
O=C(Nc1ccc(Br)cc1)c1ccc(N2C(=O)C3CC=C(Cl)CC3C2=O)cc1 (centres undefined)	26.5*	-12.4	0.1	2.7	25.6*	-3.2
Cc1cc(N/N=C/c2ccccc2)nc(NCc2ccccc2)n1	5.8	-63.0	1.0	3.0	.	.
COc1ccc(CN2C[C@@H](CO)O[C@@H](n3cnc4c(NCc5ccc(F)cc5)ncnc43)C2)cc1	.	-5.6	.	.	.	.
Nc1nc(SCCO)[nH]c(=O)c1NC(=O)c1ccccc1F	-5.7	-21.7	-1.4	-1.8	.	.
O=C(O)C1C2CCC(O2)C1C(=O)NCc1ccccc1Br (centres undefined)	16.9*	17.1	0.3	34.1*	10.1	17.3*
Cc1ccc(NC(=O)CCC(=O)OCC(=O)c2ccc(-c3ccccc3)cc2)cc1	28.9*	-23.3	0.8	-0.6	21.3*	-2.8
CCCNC(=O)C1(C)CCCN(Cc2cc(-c3ccccc3)n(C)n2)C1 (centres undefined)	.	-14.6	.	.	.	.
O=C(O)c1cc(-c2ccc(Cl)cc2)n(-c2ccccc2)n1	41.8*	-6.6	3.6	2.3	43.1*	-5.7
Cc1sc2ncn(CCC(=O)O)c(=O)c2c1C	3.0	-0.3	1.7	1.7	.	.
CCN1CCN(S(=O)(=O)c2ccc(Cl)c(C(=O)Nc3ccccc3N3CCCCC3)c2)CC1	22.8*	-8.3	-1.3	0.5	-1.3	-0.7
Cc1cccc(C(=O)NC(C(=O)Nc2nc(-c3ccccn3)cs2)C(C)C)c1 (centres undefined)	20.6*	-5.0	2.7	1.8	24.9*	-1.5
CCOC(=O)c1sc(N(Cc2ccccc2)C(=O)CCl)nc1C	-2.7	-31.1	-0.3	-1.4	.	.
N#CC1=C(N)SC(N)=C(C#N)C1c1ccc(C(F)(F)F)cc1	39.2*	.	8.1	6.2	3.6	-4.9
COc1ccccc1-c1nnc(NC(=O)c2ccc(S(=O)(=O)N(C)Cc3ccccc3)cc2)o1	21.0*	.	1.2	3.1	30.8*	-0.9

Screening data (PubChem BioAssay)
